# FN deposit inh: fibronectin deposition inhibition. AH1F fibroblasts, Alexa488-fibronectin deposition fluorescence, overnight. inhibition, % at 12.6 µM. hit rate 0.086% among 350,000;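 active = mean inhibition across replicates of 30% or more, regardless of how many single replicates reach that level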
#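 Assay system: AH1F fibroblast monolayer, labelled fibronectin deposition. Amount: 10000 cells per well. Also added: labelled fibronectin 24 nM. Compound: single-point pinned compound. Incubation: cell attachment 1 h, compound and FN exposure overnight. Detection: fluorescence after three HBSS washes, excitation 485 nm, emission 525 nm. Read-out: inhibition of fibronectin deposition signal.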
# SIRT5 block: sirtuin-5 (human) deacylase inhibition; AID 652115; Purified SirT5, succinyl-peptide AMC, trypsin-coupled fluorescence; Q9NXA8; inhibition, % at 15 µM; hit rate 1.1% among 330,000; in the data active = inhibition above about 15%
# Target sequence (Q9NXA8 whole entry, looked up): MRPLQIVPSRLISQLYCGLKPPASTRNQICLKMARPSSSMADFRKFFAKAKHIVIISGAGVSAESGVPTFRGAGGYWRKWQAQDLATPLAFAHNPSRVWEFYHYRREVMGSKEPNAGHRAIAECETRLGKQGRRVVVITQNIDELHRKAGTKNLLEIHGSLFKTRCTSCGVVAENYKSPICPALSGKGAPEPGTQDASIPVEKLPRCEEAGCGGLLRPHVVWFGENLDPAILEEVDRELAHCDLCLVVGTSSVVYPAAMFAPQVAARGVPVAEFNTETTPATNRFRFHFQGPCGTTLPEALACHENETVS
# PGC1a acetyl inh: PGC1a acetylation modulation, inhibitor mode. U2OS PGC1a acetylation, AlphaScreen anti-acetyl-lysine; with virally co-expressed GCN5 acetyltransferase. inhibition, % at 15.6 µM. hit rate 0.17% among 350,000;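 active = every replicate shows inhibition of at least 40%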
# ERAP1 inh: inhibitors of human ERAP1 aminopeptidase; Q9NZ08; recombinant ERAP1, Leu-AMC fluorescence, 60 min; inhibition, % at 10.7 µM; hit rate 0.15% among 340,000; AID 652197;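 active = mean replicate inhibition of at least 30%, or all replicates individually reaching that 30% level; inactive = mean below 30% and not every replicate reaching it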
# FGF22 binding: shifts melting point of recombinant human FGF22 | activity (Tm shift, normalised), % at 9.99 µM | AID 651658 | recombinant FGF22 thermal shift, SYPRO orange fluorescence; percent of sucrose octasulfate shift, DMSO zero | hit rate 1.5% among 340,000;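 active = mean Tm shift, scaled 0 neutral to 100 positive control, at about 1.3% or above, every replicate too, limit read from the data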
# Target sequence (Q9HCT0 whole entry, looked up): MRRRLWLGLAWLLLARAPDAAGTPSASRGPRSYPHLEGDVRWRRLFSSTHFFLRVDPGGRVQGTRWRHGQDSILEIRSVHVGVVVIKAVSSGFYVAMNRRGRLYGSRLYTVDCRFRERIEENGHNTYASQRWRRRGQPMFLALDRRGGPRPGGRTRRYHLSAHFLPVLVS
# A number is an active result; 0 = inactive; - = no result given; ! = not active in a repeat. Only some compounds are listed: those with a hit (about 2.2% of all), similar ones and a draw of the others.
SMILES,FN deposit inh,SIRT5 block,PGC1a acetyl inh,ERAP1 inh,FGF22 binding
C[C@@H]1CCCCO[C@@H](CN(C)Cc2ccc(C(F)(F)F)cc2)[C@@H](C)CN([C@H](C)CO)C(=O)c2cc(NS(=O)(=O)c3ccccc3)ccc2O1,0,0,0,0,-
CCc1nc2sccc2c(=O)n1N,0,0,0,0,43.0
CCOC(=O)Cc1csc(NC(=O)COc2ccc(C)cc2)n1,0,0,-,0,43
Cc1ccc(SCC(=O)Nc2nccs2)cc1,0,0,0,0,43
O=S(=O)(c1ccc(F)cc1)N1CCCCN2[C@H](C1)[C@H](c1ccc(C#CC3CCCC3)cc1)[C@@H]2CO,-,18,0,0,0
Cc1ccc(S(=O)(=O)N[C@@H](CO)C(=O)N[C@@H](Cc2ccc(O)cc2)C(=O)O)cc1,0,21,0,0,0
CC1=C(C(=O)N(C)C)CC(CC(=O)NC2CC2)C(=O)N1CCC1=CCCCC1 (stereo not given),0,0,0,0,0
CCOc1ccccc1CNC(CC)CO (stereo not given),0,0,-,0,43.5
CCOn1c(=O)c(-c2ccc(C)cc2)[n+]([O-])c2ccccc21,0,0,0,0,0
Cc1ccc(-n2c(O)c(C=NC3CCS(=O)(=O)C3)c3ccccc3c2=O)c(C)c1 (stereo not given),0,0,57,0,0
COc1ccc(N2C(=O)C(CN3CCN(C)CC3)C2c2ccccc2)cc1 (stereo not given),0,0,0,0,44
CCOc1ccc(CCNC(=O)c2cccc(S(=O)(=O)N3CCN(C(C)=O)CC3)c2)cc1OCC,0,21,0,0,0
O=C(O)/C=C/C(=O)Nc1ccc(SC(F)(F)C(F)(F)C(F)(F)F)cc1,0,0,-,0,0
O=C(N[C@@H]1CC[C@@H](CC(=O)N2CCN(c3ccccc3)CC2)O[C@H]1CO)c1ccccc1,-,0,0,0,0
C[C@H](CO)N1C[C@H](C)[C@H](CN(C)C)Oc2ccc(NC(=O)Cn3cnnn3)cc2CC1=O,-,0,0,0,0
O=C(Nc1ccccc1F)c1cc2c(s1)-c1ccccc1S(=O)(=O)C2,0,24,0,-,0
COc1ccc(NC(=O)N(C)C[C@@H]2Oc3c(NC(=O)NC4CCCCC4)cccc3C(=O)N([C@H](C)CO)C[C@@H]2C)cc1,-,0,0,0,0
Cc1ccnc(NC(=O)c2ccc(Cl)c(NC(=O)C(C)Oc3ccccc3)c2)c1 (stereo not given),0,0,0,0,43.2
COc1cc(/C=N/NC(=O)c2ccncc2)ccc1OC(=O)c1ccccc1Cl,0,0,-,0,43
CC(NC(=O)Cn1cccc1C(=O)c1ccccc1)c1ccc2c(c1)OCCO2 (stereo not given),0,0,0,0,43
C[C@H]1CN([C@@H](C)CO)S(=O)(=O)c2ccc(-c3cccnc3)cc2O[C@@H]1CN(C)Cc1cccnc1,0,-,0,-,-
C/C=C/c1ccc2c(c1)O[C@H](CN(C)C(=O)c1ccccc1F)[C@@H](C)CN([C@H](C)CO)S2(=O)=O,0,0,0,0,0
C[C@@H]1CN([C@H](C)CO)C(=O)c2c(c3ccccc3n2C)-c2ccccc2CO[C@@H]1CN(C)C(=O)Nc1ccnc(N2CCOCC2)c1,0,0,-,0,-
CCCNC(=O)[C@@H]1[C@@H](CO)[C@@H]2Cn3c(ccc(-c4ccc(C(=O)N(C)C)cc4)c3=O)[C@@H]2N1CCC,-,0,-,0,0
COc1ccc(C(=O)NCCN2CCOCC2)c(OC)c1,0,0,0,0,44
SMILES,FN deposit inh,SIRT5 block,PGC1a acetyl inh,ERAP1 inh,FGF22 binding
CCOc1cc(/C=N/NC(=O)C(N)=O)cc(Br)c1O,0,0,-,0,43.3
CCCNC(=O)N1C[C@H]2[C@@H](c3ccccc31)[C@H](CO)N2Cc1ccc(F)cc1,-,-,0,-,-
O=[N+]([O-])c1cc(C(F)(F)F)ccc1N1CCCC(O)C1 (stereo not given),0,0,0,0,43
Cc1cc(OC(=O)c2c(C)cc(OC(=O)c3c(C)cc(O)cc3O)cc2O)cc(O)c1C(=O)O,-,0,0,0,1.9
COc1cccc(S(=O)(=O)Nc2ccc3c(c2)OC[C@H](C)N(Cc2ccccc2F)C[C@H](C)[C@H](OC)CN(C)C3=O)c1,0,0,0,-,0
CC(C)NC(=O)N(C)C[C@H]1Oc2ncc(C#CC3(O)CCCC3)cc2C(=O)N([C@@H](C)CO)C[C@@H]1C,0,0,0,0,0
COc1ccc2c3c(n(C)c2c1)[C@@H](CO)N(Cc1ccccc1OC)CC31CN(C(=O)C2CC2)C1,-,-,0,-,-
O=C(Cn1cccc1C(=O)c1ccccc1)NCc1ccc2c(c1)OCO2,-,-,0,-,-
CC(=O)N(Cc1cccc(F)c1)C[C@H]1[C@@H](c2ccccc2)[C@@H](CO)N1C(C)=O,0,28.1,-,0,-
CCS(=O)(=O)Nc1cccc(C2=NN(S(C)(=O)=O)C(c3ccccc3)C2)c1 (stereo not given),0,0,-,0,43.2
COC(=O)/C(=C\Nc1cccc(Cl)c1C)c1ncc(C(F)(F)F)cc1Cl,-,-,41,-,-
COc1ccc2c3c(n(C)c2c1)[C@@H](CO)N(C(=O)C1CC1)CC31CCN(C(=O)Nc2cccc(F)c2)CC1,-,0,-,0,0
CC(C)(C)C(=O)Nc1nc2c(s1)CN(Cc1ccccc1)CC2,0,0,0,0,43
COc1cc(C(=O)NCCCc2nc3ccccc3n2Cc2cc(C)ccc2C)cc(OC)c1OC,0,19,-,0,0
CC(C)Oc1ccc(C(CC(=O)O)n2cnnn2)cc1 (stereo not given),-,0,0,0,43
C[C@H](NC(=O)C1CCN(S(=O)(=O)c2ccccc2)CC1)C(=O)NC1CC1,0,-,0,0,43
C[C@@H]1CN([C@H](C)CO)C(=O)c2cc(C#CC3(O)CCCC3)cnc2O[C@@H]1CN(C)C,0,0,0,0,0
CC1CC(C)(C)NC(=S)N1CC(=O)NCc1ccc2c(c1)OCO2 (stereo not given),0,0,-,0,43
Cc1cc(=O)n(C)c2ccccc12,0,0,-,0,43.4
C/C=C/c1ccc([C@H]2[C@@H](CO)N(C(C)=O)C23CN(C(=O)c2ccncc2)C3)cc1,-,0,0,0,0
